Test results as given in ChEMBL document CHEMBL4024790 (J Med Chem, 2018).
Active and inactive are the calls of the source. The rule behind the calls is not given here.

How the values were obtained:
Liver [1] = test: Drug metabolism in human liver microsomes assessed as 3-(7-methyl-5-(1-methyl-5-(5-(trifluoromethyl)pyridin-2-yl)-1H-pyrazol-4-yl)imidazo[1,5-f][1,2,4]triazin-4-ylamino)propanoic acid formation at 1 to 50 uM after 1 hr by LC-MS/MS analysis; format: ADME, microsome
How it was run: (§1)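 Rat, dog or human liver microsomes or hepatocytes (P450 0.35–0.5 µM final) incubated with compound at 1, 10 or 50 µM in 100 mM phosphate buffer with 1 mM NADP regenerating system, 37°C for 1 h; quenched with 4 volumes acetonitrile, centrifuged, supernatant evaporated, reconstituted in 5% aqueous acetonitrile and analysed by reversed-phase LC.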

Liver [2] = test: Drug metabolism in dog liver microsomes assessed as 3-(7-methyl-5-(1-methyl-5-(5-(trifluoromethyl)pyridin-2-yl)-1H-pyrazol-4-yl)imidazo[1,5-f][1,2,4]triazin-4-ylamino)propanoic acid formation at 1 to 50 uM after 1 hr by LC-MS/MS analysis; format: ADME, Canis lupus familiaris, microsome; how it was run: as §1
[3] = Drug metabolism in dog hepatocytes assessed as 1-(7-methyl-5-(1-methyl-5-(5-(trifluoromethyl)pyridin-2-yl)-1H-pyrazol-4-yl)imidazo[1,5-f][1,2,4]triazin-4-yl)azetidin-3-ol formation at 1 to 50 uM after 1 hr by LC-MS/MS analysis; format: ADME, cell-based, Canis lupus familiaris, Hepatocyte; how it was run: as §1
[4] = Drug metabolism in human hepatocytes assessed as 3-(7-methyl-5-(1-methyl-5-(5-(trifluoromethyl)pyridin-2-yl)-1H-pyrazol-4-yl)imidazo[1,5-f][1,2,4]triazin-4-ylamino)propanoic acid formation at 1 to 50 uM after 1 hr by LC-MS/MS analysis; format: ADME, cell-based, Hepatocyte; how it was run: as §1
Rattus norvegicus [5] = test: Cardiotoxicity in rat at 5 to 250 mg/kg/day, po up to 15 days by microscopic method; format: toxicity, organism-based; details: in vivo, 360 h
How it was run: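 Exploratory rat toxicity study, oral dosing at 5, 50 and 250 mg/kg/day for up to 15 days, with microscopic examination of heart and vasculature and measurement of plasma and brain exposure.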

Canis familiaris [6] = test: Toxicity in dog up to 30 mg/kg, po administered as single dose by microscopic method; format: organism-based, Canis lupus familiaris; details: in vivo
Canis familiaris [7] = test: Toxicity in dog assessed as effect on vasculature up to 15 mg/kg/day, po for 14 days by microscopic method; format: organism-based, Canis lupus familiaris; details: in vivo, 336 h
Rattus norvegicus [8] = test: Reversal of MK-801-induced disruption of low frequency cortical delta oscillation in Sprague-Dawley rat brain at 0.03 mg/kg, iv measured up to 55 mins by electrophysiology method; format: functional, organism-based
Rattus norvegicus [9] = test: Antipsychotic activity in Long Evans rat at 0.32 to 3.2 mg/kg, sc by conditioned avoidance responding assay; format: functional, organism-based
How it was run: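 Rats dosed SC at 0.32, 1.0 and 3.2 mg/kg; conditioned avoidance responding also run in combination with risperidone 0.032 mg/kg.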

Mus musculus = test: In vivo effect on phosphorylated CREB level in CD-1 mouse brain hippocampus by immunoassay; format: functional, organism-based
Cytochrome P450 1A2 [10] = biological target: T1, Cytochrome P450 1A2 (Homo sapiens, UniProt P05177); test: Inhibition of recombinant human CYP1A2; format: ADME; details: recombinant enzyme
T1 sequence (P05177 whole entry): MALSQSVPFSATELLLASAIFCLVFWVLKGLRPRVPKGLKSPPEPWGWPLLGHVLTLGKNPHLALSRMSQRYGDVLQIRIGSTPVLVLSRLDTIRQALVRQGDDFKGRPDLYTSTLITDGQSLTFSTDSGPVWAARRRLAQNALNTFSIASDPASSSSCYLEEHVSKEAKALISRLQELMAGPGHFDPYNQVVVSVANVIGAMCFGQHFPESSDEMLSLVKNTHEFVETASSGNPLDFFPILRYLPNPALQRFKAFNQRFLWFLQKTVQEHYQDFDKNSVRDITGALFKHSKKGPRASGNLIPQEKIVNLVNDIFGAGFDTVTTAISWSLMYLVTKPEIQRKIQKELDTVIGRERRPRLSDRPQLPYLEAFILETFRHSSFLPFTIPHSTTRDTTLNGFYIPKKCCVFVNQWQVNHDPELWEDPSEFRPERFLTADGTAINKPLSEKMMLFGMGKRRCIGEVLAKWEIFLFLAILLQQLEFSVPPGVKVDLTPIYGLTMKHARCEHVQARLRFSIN

Cytochrome P450 2B6 = biological target: T2, Cytochrome P450 2B6 (Homo sapiens, UniProt P20813); test: Time-dependant inhibition of recombinant human CYP2B6; format: ADME; details: recombinant enzyme
T2 sequence (P20813 whole entry): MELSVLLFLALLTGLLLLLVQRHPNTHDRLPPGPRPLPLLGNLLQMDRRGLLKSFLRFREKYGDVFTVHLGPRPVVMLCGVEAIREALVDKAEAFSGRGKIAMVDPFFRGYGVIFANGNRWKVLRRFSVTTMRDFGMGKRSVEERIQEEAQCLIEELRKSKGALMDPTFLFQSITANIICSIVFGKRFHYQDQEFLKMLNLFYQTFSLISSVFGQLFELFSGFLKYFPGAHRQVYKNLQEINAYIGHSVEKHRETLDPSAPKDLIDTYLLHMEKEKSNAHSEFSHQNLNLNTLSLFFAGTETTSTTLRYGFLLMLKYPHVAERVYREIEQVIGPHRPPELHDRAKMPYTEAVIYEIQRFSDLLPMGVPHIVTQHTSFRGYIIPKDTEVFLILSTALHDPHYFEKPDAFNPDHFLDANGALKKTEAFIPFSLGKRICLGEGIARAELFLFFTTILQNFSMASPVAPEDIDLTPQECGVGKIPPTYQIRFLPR

Cytochrome P450 2C9 = Cytochrome P450 2C9 (Homo sapiens, UniProt P11712); test: Time-dependant inhibition of recombinant human CYP2C9; format: ADME; details: recombinant enzyme
Cytochrome P450 1A2 [11] = biological target: T1, Cytochrome P450 1A2; test: Induction of CYP1A2 (unknown origin); format: ADME
[12] = Terminal half life in Wistar Han rat at 5 mg/kg, po administered via gavage by LC-MS/MS analysis; format: ADME, organism-based; details: in vivo, read-out: beta t1/2 (converted)
[13] = Plasma clearance in Wistar Han rat at 1 mg/kg, iv by LC-MS/MS analysis; format: ADME, organism-based
How it was run: (§2)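 Single iv dose to male Wistar-Han rats (1 mg/kg) or dogs (0.3 mg/kg), given as a solution in 20% (w/v) SBECD with HCl. Dose volume 1 mL/kg in rats and 0.4 mL/kg in dogs. Blood taken by carotid artery cannula from 2 min to 24 h into K2EDTA (rat) or K3EDTA (dog) tubes. Plasma analysed by LC-MS/MS with positive electrospray after acetonitrile precipitation with internal standard.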

[14] = Terminal half life in Wistar Han rat at 1 mg/kg, iv by LC-MS/MS analysis; format: ADME, organism-based; details: in vivo, read-out: beta t1/2 (converted); how it was run: as §2
[15] = AUC (0 to infinity) in beagle dog at 0.3 mg/kg, iv by LC-MS/MS analysis; format: ADME, organism-based, Canis lupus familiaris; design: dose 0.3 mg/kg, route intravenous, time infinity; details: in vivo
How it was run: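 Dogs received a single IV dose as a solution in 20% (w/v) sulfobutylether-β-cyclodextrin with hydrochloric acid, at 0.4 mL/kg. Blood was drawn by carotid artery cannula into K3EDTA at set times from 2 min to 24 h. Plasma was acetonitrile-precipitated with internal standard and run by positive-ESI LC-MS/MS against standards of 0.61–1250 ng/mL. AUC was extrapolated from time 0 to infinity.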

Sequence of Cytochrome P450 2C9 (P11712 whole entry): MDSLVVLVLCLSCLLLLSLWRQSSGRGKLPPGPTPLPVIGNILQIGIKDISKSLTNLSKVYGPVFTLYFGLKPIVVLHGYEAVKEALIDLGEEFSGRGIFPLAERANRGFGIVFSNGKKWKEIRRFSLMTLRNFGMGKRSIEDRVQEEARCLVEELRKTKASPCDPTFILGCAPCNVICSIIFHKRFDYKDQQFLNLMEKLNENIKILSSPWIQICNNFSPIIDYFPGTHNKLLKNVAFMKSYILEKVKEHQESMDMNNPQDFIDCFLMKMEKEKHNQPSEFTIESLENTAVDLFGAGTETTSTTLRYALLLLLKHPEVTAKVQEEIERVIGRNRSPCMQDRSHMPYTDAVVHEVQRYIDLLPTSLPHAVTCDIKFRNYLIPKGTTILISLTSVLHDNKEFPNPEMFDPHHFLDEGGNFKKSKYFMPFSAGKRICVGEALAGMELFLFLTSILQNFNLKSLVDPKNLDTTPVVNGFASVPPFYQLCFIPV

Drug metabolism (Liver [1]): Metabolite_Detected
Drug metabolism (Liver [2]): Metabolite_Detected
Drug metabolism [3]: Metabolite_Detected
Drug metabolism [4]: Metabolite_Detected
inhibition (INH) (Cytochrome P450 1A2 [10]): Not Active
TDI (Cytochrome P450 2B6): Not Active
TDI (Cytochrome P450 2C9): Not Active
Activity (Cytochrome P450 1A2 [11]): Not Active
half-life [12]: 1.4 h
clearance [13]: 122 mL/min/kg
half-life [14]: 1.1 h
AUC(0-inf) [15]: 431 ng·h/mL
SMILES: Cc1nc(-c2cnn(C)c2-c2ccc(C(F)(F)F)cn2)c2c(N3CCC3)ncnn12 [PF-05180999]
Activity (Rattus norvegicus [5]): Non-Toxic
Activity (Canis familiaris [6]): Non-Toxic
Activity (Canis familiaris [7]): Non-Toxic
Activity (Rattus norvegicus [8]): inactive
Activity (Rattus norvegicus [9]): inactive
Activity (Mus musculus): inactive
